Active and inactive are the calls of the source. No cut-off for these calls is given here.

The target in data set [1] is T1, Glucose-dependent insulinotropic receptor (Homo sapiens, UniProt Q8TDV5).
T1 sequence (Q8TDV5 whole entry): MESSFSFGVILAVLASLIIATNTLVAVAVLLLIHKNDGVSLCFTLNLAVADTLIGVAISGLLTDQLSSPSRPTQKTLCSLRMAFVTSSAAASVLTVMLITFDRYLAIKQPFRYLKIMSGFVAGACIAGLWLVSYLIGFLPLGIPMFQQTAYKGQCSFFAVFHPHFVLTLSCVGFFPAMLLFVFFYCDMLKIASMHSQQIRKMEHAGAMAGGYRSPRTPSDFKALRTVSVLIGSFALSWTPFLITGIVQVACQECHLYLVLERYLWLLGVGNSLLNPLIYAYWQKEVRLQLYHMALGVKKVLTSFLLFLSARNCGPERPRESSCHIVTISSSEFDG
The data set is described as follows: Agonist activity at human GPR119 expressed in CHO-K1 cells after 24 hrs by CRE-luciferase assay. It counts as functional, cell-based.

The target in data set [2] is T2, Glucose-dependent insulinotropic receptor (Homo sapiens) (UniProt Q8TDV5).
T2 sequence (whole entry): T1 sequence (Q8TDV5 whole entry)
Nature of the data set: Activation of human GPR119 expressed in CHO-K1 cells at 1 uM after 24 hrs by CRE-luciferase assay relative to GSK1292263. Type of data set: functional, cell-based.

The target of data set [3] is T3, Cytochrome P450 2C9 (Homo sapiens, UniProt P11712). The data set is described as follows: Induction of CYP2C9 (unknown origin). It counts as ADME.
In data set [4] the target is T4, Cytochrome P450 1A2 (Homo sapiens, UniProt P05177).
T4 sequence (P05177 whole entry): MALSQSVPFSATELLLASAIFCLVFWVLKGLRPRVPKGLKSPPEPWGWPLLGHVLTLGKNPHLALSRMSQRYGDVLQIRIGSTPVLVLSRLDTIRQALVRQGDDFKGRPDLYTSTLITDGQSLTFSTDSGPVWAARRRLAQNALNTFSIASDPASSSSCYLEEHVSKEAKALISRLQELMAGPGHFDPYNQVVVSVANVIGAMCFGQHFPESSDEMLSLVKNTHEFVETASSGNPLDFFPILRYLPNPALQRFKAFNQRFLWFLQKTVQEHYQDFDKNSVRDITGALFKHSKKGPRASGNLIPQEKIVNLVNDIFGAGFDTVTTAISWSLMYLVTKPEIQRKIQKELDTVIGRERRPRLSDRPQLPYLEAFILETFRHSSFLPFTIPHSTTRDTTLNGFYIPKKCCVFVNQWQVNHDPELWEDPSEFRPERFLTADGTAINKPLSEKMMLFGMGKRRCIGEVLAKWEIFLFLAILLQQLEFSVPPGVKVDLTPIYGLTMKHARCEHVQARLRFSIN
Nature of the data set: Induction of CYP1A2 (unknown origin). Type of data set: ADME.

Data set [5] concerns the target T4, Cytochrome P450 1A2. The data set is described as follows: Inhibition of CYP1A2 (unknown origin). Type of data set: ADME.
Data set [6] in a line: Cytotoxicity against mouse NIH/3T3 cells. The note with it: NIH3T3. Type of data set: cell-based.
The next data set concerns Mus musculus. Nature of the data set: Antidiabetic activity in C57BL/6 mouse assessed as reduction in plasma glucose AUC at 15 mg/kg by OGTT. It counts as functional, organism-based. On the set-up: dose 15 mg/kg. The procedure, abridged: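 OGTT in normal mice, n = 7 per group. Plasma glucose was followed over the test, and efficacy was taken as the AUC of glucose concentration. Data are given as means ± SEM.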

The next data set has as its target Cytochrome P450 2D6 (Homo sapiens, UniProt P10635). The data set is described as follows: Inhibition of CYP2D6 (unknown origin). Type of data set: ADME.
For data set [7], the target named is T3, Cytochrome P450 2C9. The data set is described as follows: Inhibition of CYP2C9 (unknown origin). It counts as ADME.
The target in data set [8] is T5, Cytochrome P450 3A4 (Homo sapiens, UniProt P08684). Nature of the data set: Inhibition of CYP3A4 (unknown origin). Type of data set: ADME.
Data set [9] deals with T6, Cytochrome P450 2B6 (Homo sapiens, UniProt P20813).
T6 sequence (P20813 whole entry): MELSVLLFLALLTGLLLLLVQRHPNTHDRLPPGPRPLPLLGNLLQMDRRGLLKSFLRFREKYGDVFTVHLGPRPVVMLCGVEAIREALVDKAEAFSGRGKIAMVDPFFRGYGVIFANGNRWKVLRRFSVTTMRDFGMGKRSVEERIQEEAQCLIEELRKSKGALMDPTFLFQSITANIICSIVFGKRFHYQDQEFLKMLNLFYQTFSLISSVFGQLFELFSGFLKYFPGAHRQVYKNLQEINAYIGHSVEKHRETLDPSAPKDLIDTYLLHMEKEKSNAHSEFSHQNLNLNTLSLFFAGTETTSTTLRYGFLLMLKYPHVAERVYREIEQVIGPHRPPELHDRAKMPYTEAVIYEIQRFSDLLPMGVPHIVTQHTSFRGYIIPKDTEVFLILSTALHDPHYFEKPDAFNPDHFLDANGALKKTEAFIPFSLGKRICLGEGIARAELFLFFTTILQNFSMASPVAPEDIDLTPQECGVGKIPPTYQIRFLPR
The data set is described as follows: Inhibition of CYP2B6 (unknown origin). It counts as ADME.

Another data set concerns the target Cytochrome P450 2C19 (Homo sapiens, UniProt P33261). The data set is described as follows: Inhibition of CYP2C19 (unknown origin). It counts as ADME.
The next data set has as its system HFL1. The data set is described as follows: Cytotoxicity against human HFL1 cells. Type of data set: cell-based.
The target in another data set is hERG (KCNH2) (Homo sapiens, UniProt Q12809). The data set is described as follows: Inhibition of human ERG at 10 uM. The procedure, abridged:
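hERG liability was assessed in a binding-assay format, reported as percent inhibition with the compound at 10 μM.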

Another data set addresses Cytochrome P450 2E1 (Homo sapiens, UniProt P05181). The data set is described as follows: Induction of CYP2E1 (unknown origin). Type of data set: ADME.
Data set [10] is described as follows: Metabolic stability in human liver microsomes assessed as compound remaining at 1 uM after 30 mins by LC/MS/MS analysis. Type of data set: ADME. The note with it: read-out: Stability. A general note: Liver microsomes are a subcellular fraction often used to study metabolism.
Data set [11] concerns the target T5, Cytochrome P450 3A4. The data set is described as follows: Induction of CYP3A4 (unknown origin). It counts as ADME.
The next data set addresses T7, Cytochrome P450 2A6 (Homo sapiens, UniProt P11509).
T7 sequence (P11509 whole entry): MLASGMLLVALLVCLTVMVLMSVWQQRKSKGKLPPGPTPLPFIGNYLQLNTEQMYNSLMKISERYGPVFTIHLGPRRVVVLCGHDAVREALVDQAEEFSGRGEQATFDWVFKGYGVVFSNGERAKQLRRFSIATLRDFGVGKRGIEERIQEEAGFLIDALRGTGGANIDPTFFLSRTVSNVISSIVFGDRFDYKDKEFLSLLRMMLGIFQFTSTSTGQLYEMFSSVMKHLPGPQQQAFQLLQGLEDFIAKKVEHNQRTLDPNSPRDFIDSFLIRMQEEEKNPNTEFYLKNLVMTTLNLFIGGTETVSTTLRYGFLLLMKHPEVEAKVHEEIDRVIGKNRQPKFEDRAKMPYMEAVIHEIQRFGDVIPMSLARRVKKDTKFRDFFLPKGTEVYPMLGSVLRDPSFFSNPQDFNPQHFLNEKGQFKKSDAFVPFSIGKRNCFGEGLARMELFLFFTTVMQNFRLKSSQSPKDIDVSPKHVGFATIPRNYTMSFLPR
Nature of the data set: Inhibition of CYP2A6 (unknown origin). Type of data set: ADME.

Data set [12] is described as follows: Cytotoxicity against chinese hamster CHOK1 cells. Type of data set: cell-based. The note with it: Cricetulus griseus, CHO-K1.
The nature of data set [13]: Metabolic stability in rat liver microsomes assessed as compound remaining at 1 uM after 30 mins by LC/MS/MS analysis. It counts as ADME. As to conditions: read-out: Stability.
The test system of the next data set is L929. Nature of the data set: Cytotoxicity against mouse L929 cells. It counts as cell-based.
Another data set relates to Beta-TC6. Nature of the data set: Increase in glucose-stimulated insulin release in mouse BetaTC6 cells after 1 hr by ELISA. Type of data set: functional, cell-based. Put shortly: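 GSIS was measured in the TC-6 pancreatic beta-cell line exposed to compound over 10 nM to 100 nM, with insulin secretion read under glucose stimulation.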
Data set [14] concerns the target T6, Cytochrome P450 2B6. The data set is described as follows: Induction of CYP2B6 (unknown origin). It counts as ADME.

T3 sequence (P11712 whole entry): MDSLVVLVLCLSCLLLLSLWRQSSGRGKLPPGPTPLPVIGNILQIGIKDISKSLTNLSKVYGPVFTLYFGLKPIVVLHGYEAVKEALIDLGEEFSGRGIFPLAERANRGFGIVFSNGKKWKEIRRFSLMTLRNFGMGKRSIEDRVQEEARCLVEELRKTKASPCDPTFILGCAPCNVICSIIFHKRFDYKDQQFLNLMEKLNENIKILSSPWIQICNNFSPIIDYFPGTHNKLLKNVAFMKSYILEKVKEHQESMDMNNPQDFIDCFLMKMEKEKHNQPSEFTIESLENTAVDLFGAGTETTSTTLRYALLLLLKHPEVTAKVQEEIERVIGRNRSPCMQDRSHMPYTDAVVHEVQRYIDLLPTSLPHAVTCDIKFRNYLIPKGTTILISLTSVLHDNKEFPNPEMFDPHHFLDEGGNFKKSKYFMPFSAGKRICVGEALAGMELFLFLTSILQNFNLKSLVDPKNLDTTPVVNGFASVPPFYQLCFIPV
T5 sequence (P08684 whole entry): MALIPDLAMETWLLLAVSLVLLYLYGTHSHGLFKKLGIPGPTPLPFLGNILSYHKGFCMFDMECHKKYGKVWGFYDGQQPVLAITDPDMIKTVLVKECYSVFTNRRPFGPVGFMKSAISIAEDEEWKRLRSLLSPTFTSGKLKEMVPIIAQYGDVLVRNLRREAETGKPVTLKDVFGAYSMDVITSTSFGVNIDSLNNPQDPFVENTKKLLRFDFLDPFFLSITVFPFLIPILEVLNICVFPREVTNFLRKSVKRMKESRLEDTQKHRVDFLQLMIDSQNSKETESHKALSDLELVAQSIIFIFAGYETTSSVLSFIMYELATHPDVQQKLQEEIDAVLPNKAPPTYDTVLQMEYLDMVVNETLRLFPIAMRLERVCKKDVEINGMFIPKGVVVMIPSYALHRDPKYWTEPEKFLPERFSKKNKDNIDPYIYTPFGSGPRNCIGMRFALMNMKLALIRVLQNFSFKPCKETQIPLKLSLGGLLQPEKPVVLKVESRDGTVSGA
Chain of Cytochrome P450 2D6 (P10635 whole entry): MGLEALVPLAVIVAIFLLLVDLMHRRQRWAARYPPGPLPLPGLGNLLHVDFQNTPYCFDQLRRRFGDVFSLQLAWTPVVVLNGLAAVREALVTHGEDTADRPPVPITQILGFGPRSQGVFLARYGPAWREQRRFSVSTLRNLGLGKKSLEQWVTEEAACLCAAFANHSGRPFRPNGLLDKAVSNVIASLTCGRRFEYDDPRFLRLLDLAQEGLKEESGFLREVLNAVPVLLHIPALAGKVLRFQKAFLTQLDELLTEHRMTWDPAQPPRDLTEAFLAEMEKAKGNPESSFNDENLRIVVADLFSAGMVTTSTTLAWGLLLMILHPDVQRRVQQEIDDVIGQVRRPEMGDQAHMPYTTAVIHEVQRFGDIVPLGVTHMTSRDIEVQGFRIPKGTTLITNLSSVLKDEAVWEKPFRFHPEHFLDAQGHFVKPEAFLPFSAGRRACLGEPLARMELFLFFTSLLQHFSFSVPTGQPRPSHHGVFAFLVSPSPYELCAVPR
Chain of Cytochrome P450 2C19 (P33261 whole entry): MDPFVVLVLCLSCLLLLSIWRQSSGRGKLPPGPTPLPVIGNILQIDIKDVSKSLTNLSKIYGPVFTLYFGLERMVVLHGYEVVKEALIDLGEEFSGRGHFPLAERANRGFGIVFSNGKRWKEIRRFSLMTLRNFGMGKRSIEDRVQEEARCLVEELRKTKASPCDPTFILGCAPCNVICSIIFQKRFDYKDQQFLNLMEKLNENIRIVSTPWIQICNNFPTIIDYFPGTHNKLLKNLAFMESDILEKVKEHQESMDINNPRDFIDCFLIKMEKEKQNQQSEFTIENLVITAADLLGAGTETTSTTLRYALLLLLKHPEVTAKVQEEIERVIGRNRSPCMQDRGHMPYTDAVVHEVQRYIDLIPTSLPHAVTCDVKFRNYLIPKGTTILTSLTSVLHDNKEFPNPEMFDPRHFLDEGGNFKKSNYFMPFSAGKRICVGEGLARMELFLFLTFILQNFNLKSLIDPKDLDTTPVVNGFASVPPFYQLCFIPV
Chain of Cytochrome P450 2E1 (P05181 whole entry): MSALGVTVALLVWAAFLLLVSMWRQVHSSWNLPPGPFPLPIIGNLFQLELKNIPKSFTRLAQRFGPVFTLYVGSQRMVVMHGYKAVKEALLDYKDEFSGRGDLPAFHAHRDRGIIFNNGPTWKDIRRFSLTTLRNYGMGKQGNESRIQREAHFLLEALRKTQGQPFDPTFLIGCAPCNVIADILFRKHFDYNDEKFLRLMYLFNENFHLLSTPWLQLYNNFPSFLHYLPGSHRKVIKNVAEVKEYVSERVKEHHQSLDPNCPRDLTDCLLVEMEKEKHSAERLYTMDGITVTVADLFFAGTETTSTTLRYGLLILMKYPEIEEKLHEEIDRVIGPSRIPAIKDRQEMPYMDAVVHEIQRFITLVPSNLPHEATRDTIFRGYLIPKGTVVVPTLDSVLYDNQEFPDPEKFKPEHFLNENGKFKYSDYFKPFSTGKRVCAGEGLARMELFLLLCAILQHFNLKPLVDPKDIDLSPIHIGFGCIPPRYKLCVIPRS
Chain of hERG (KCNH2) (Q12809 whole entry): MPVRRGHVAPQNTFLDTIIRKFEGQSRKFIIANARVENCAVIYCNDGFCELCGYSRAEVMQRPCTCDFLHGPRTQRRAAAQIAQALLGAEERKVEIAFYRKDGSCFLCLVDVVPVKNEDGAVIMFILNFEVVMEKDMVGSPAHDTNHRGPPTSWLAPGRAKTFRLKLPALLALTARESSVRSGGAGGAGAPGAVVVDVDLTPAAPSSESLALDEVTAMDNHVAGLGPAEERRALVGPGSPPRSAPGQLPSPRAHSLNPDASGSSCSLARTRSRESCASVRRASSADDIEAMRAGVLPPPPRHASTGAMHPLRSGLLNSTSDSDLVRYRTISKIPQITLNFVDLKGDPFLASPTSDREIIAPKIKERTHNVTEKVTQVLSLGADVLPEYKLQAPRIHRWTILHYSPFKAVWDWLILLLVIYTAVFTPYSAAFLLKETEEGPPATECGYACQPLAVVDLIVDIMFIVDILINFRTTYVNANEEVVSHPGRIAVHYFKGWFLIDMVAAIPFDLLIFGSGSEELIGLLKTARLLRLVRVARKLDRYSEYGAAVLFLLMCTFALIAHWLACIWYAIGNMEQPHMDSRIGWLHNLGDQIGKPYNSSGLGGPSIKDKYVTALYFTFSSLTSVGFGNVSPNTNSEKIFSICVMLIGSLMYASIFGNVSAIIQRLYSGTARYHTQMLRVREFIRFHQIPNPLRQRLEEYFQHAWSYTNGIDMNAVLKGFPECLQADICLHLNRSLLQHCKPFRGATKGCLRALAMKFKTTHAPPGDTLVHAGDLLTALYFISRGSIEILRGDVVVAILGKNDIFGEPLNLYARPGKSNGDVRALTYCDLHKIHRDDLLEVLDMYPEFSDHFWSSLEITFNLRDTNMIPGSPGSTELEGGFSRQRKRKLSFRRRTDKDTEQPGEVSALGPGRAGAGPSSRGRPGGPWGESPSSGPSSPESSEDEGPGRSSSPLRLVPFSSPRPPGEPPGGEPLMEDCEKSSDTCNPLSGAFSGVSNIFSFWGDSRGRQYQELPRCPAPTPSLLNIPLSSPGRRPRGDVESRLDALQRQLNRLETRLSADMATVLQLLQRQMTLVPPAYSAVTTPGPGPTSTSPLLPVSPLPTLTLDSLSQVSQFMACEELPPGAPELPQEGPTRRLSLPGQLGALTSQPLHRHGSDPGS

For the compound `CCc1cnc(N2CCC(Oc3ncnc4cc(-c5ccc(S(C)(=O)=O)cc5)sc34)CC2)nc1`, a half-maximal effect in data set [1] (EC50) was put at 240 nM. The compound further showed an Activity in data set [2] of 75%.

The compound `CCc1cnc(N2CCC(Nc3ncnc4cc(-c5ccc(S(C)(=O)=O)cc5)sc34)CC2)nc1` showed an Activity in data set [2] of 49%.

In turn, `CN(c1ncnc2cc(-c3ccc(S(C)(=O)=O)cc3)sc12)C1CCN(C(=O)C2CC2)CC1` yielded an EC50 in [1] of 173 nM. The compound further yielded an Activity in [2] of 72%.

As for `CC(C)S(=O)(=O)N1CCC(N(C)c2ncnc3cc(-c4ccc(S(C)(=O)=O)cc4)sc23)CC1`, in [1], the EC50 was 1200 nM. The compound also had an Activity in data set [2] of 70%.

For the compound `CC(C)(C)OC(=O)N1CCC(Oc2ncnc3cc(-c4ccc(S(C)(=O)=O)cc4)sc23)CC1`, the EC50 in data set [1] came to 100 nM. For the same compound, the Activity in [2] is 64%.

On to `CN(c1ncnc2cc(-c3ccc(S(C)(=O)=O)cc3F)sc12)C1CCN(C(=O)OC2(C)CC2)CC1`, for which the EC50 in data set [1] stood at 26 nM. This compound also came in with an Activity in data set [2] of 105%.

Take `CC(C)NC(=O)N1CCC(N(C)c2ncnc3cc(-c4ccc(S(C)(=O)=O)cc4)sc23)CC1`: in data set [2], the Activity was determined as 49%.

In [2], `CN(c1ncnc2cc(-c3ccc(S(C)(=O)=O)cc3F)sc12)C1CCN(C(=O)C2CC2)CC1` gave an Activity of 65%.

In data set [2], `CCN(c1ncnc2cc(-c3ccc(S(C)(=O)=O)cc3F)sc12)C1CCN(C(=O)OC(C)(C)C)CC1` showed an Activity of 45%.

`CC(C)OC(=O)N1CCC(N(C)c2ncnc3cc(-c4ccc(S(C)(=O)=O)cc4)sc23)CC1` displayed an EC50 in data set [1] of 82 nM. In data set [2], the Activity was 67%.

On to `CN(c1ncnc2cc(-c3ccc(S(C)(=O)=O)cc3F)sc12)C1CCN(C(=O)OC(C)(C)C)CC1`, for which the Activity entry is “Not Active” at Cytochrome P450 2C9 [3]; “Not Active” at Cytochrome P450 1A2 [4]; “Not Active” at Cytochrome P450 2E1; “Not Active” at Cytochrome P450 3A4 [11]; 94% in data set [2]; “Dose-dependent effect” in the data set on Beta-TC6. The Activity entry on Cytochrome P450 2B6 [14] is “Not Active”. For the same compound, the “inhibition (INH)” value against Cytochrome P450 1A2 [5], against Cytochrome P450 2D6, at Cytochrome P450 3A4 [8], against Cytochrome P450 2B6 [9], on Cytochrome P450 2C19 and at Cytochrome P450 2A6 was “Not Active” in each case. The IC50 is 49800 nM in data set [6]; 76800 nM against Cytochrome P450 2C9 [7]; more than 100000 nM in the data set on HFL1; 53400 nM in data set [12]; 65800 nM in the data set on L929. For the same compound, the outcome in the data set with Mus musculus was Active. On hERG (KCNH2), this compound displayed an inhibition at 10 µM of 13%. In [1], this compound returned an EC50 of 3 nM. Further, the remaining at 0.5 h, 1 µM in [10] and in [13] was more than 95% throughout.

As a reminder, the EC50 is the concentration needed to bring the measured effect to its halfway point. Higher therefore signals weaker potency. A word on the IC50: it is the concentration that inhibits the measured activity by half. A higher IC50 goes with a need for much substance. A word on the inhibition: it is the drop in the measured response relative to a control, in per cent. Read a low inhibition as a response near the control.
